For assay [1], the target named is T1, Nuclear factor NF-kappa-B p105 subunit (Homo sapiens, UniProt P19838).
T1 sequence (P19838 whole entry): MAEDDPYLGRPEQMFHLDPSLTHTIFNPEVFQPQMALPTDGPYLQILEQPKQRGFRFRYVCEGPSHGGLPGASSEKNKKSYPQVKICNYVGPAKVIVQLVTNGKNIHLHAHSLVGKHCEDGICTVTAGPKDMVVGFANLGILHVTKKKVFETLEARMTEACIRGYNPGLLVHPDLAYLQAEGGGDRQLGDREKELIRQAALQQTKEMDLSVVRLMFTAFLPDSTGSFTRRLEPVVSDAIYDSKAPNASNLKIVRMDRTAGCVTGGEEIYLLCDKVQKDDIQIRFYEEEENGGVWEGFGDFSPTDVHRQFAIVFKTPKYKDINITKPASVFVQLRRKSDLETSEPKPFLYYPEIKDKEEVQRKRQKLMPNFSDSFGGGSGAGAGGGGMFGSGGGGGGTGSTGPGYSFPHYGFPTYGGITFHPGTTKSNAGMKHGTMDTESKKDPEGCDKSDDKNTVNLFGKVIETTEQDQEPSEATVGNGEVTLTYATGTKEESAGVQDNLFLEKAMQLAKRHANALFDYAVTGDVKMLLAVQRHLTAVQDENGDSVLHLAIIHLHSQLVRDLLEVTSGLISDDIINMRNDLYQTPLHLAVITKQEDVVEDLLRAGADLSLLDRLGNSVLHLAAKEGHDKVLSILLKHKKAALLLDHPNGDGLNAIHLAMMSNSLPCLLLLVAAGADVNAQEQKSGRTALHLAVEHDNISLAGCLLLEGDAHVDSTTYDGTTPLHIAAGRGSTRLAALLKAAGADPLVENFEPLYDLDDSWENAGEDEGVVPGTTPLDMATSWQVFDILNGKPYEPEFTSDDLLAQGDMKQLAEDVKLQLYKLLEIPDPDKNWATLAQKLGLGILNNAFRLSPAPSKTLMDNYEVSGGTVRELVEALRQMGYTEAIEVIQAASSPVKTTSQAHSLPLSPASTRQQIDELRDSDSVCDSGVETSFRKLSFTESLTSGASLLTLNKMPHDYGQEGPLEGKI
Briefly: Inhibition of p50 after 1 hr by ELISA.

In the next assay the target is Transcription factor p65 (Homo sapiens, UniProt Q04206). In words: Inhibition of nuclear factor NF-kappa-B p65 subunit after 1 hr by ELISA. A general note: An ELISA detects its analyte on a solid surface through an enzyme-linked reagent.
Transcription factor p65, sequence (Q04206 whole entry): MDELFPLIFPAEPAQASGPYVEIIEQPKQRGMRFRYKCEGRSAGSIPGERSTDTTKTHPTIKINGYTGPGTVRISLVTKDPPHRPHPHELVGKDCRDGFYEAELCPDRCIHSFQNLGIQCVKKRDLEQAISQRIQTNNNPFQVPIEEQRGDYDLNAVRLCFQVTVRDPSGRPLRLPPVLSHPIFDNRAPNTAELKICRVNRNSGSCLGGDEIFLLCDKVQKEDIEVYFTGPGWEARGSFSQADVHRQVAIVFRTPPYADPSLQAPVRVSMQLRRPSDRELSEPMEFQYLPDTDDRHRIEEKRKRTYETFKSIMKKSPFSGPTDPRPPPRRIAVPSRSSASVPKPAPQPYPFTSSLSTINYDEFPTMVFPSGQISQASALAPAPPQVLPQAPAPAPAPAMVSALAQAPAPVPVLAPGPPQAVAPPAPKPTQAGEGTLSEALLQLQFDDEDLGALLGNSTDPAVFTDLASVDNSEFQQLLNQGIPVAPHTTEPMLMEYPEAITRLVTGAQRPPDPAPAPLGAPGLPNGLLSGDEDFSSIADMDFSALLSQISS
In assay [2] the test system is HT-29. Briefly: Cytotoxicity against human HT-29 cells. It counts as functional. The settings on record: read-out: ED50 (the source's name). An outline of the steps: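 HT-29 human colon cancer cells. Camptothecin was the positive control. Cytotoxic potency is given as ED50.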
The test system of the next assay is MCF7. Briefly: Growth inhibition of human MCF7 cells implanted at intraperitoneal compartment of NCr nu/nu mouse at 2.5 mg/kg to 20 mg/kg by hollow fiber assay. It counts as functional, organism-based.
Assay [3] relates to HT-29. In words: Growth inhibition of human HT-29 cells implanted at intraperitoneal compartment of NCr nu/nu mouse at 2.5 mg/kg to 20 mg/kg by hollow fiber assay. It counts as functional, organism-based. An outline of the steps:
(§1)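 Cells were loaded into hollow fibers and implanted at the intraperitoneal site of mice. Compound was given at 2.5, 5, 10 and 20 mg/kg. Paclitaxel at 20 mg/kg was the positive control.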

Another assay relates to LNCaP. In words: Growth inhibition of human LNCAP cells implanted at intraperitoneal compartment of NCr nu/nu mouse at 2.5 mg/kg to 20 mg/kg by hollow fiber assay. It counts as functional, organism-based. In outline:
as §1

SMILES strings stand for the structures. Calls of active or inactive are those of the source. The rule behind the calls is not given here.

On to `COc1cc2oc3cc(O)c(OC)c(CC=C(C)C)c3c(=O)c2c2c1CC(O)C(C)(C)O2` (stereo not given), for which the IC50 (in assay [1]; on Transcription factor p65) was > 20 µM each time.
Regarding `COc1c(O)cc2oc3cc(O)c4c(c3c(=O)c2c1CC=C(C)C)OC(C)(C)C(O)C4` (stereo not given), the IC50 (in assay [1]; against Transcription factor p65) was > 20 µM throughout.
With `COc1c(O)cc2oc3cc4c(c(O)c3c(=O)c2c1CC=C(C)C)C[C@H](C(C)(C)O)O4`, the EC50 in the assay on HT-29 [2] is > 10000 nM.
As for `COc1cc2oc3cc(O)c(OC)c(CC=C(C)C)c3c(=O)c2c(O)c1CC=C(C)C`, the IC50 was determined as 7.5 µM in assay [1] and 12.1 µM on Transcription factor p65. For the same compound, the EC50 with HT-29 [2] came to 1700 nM.
For `COc1c(O)cc2oc3cc4c(c(O)c3c(=O)c2c1CC=C(C)C)CCC(C)(C)O4`, the EC50 in the assay on HT-29 [2] stood at 4900 nM.
Take `CC(C)=CCc1c(O)c(CC=C(C)C)c2oc3c(O)cccc3c(=O)c2c1O` [8-DEOXYGARTANIN]: the 50% inhibitory concentration (IC50) in assay [1] is > 20 µM; against Transcription factor p65, 11.3 µM. In addition, in the assay on HT-29 [2], the EC50 was > 10000 nM.
On to `CC[C@@]1(O)C(=O)OCc2c1cc1n(c2=O)Cc2cc3ccccc3nc2-1` [CAMPTOTHECIN], for which the EC50 with HT-29 [2] worked out at 60 nM.
As to `COc1c(O)cc2oc3cc4c(c(O)c3c(=O)c2c1CC=C(C)C)[C@@H](c1c(O)c(CC=C(C)C)c(O)c2c(=O)c3c(CC=C(C)C)c(OC)c(O)cc3oc12)[C@H](C(C)(C)O)O4` [CRATOXYXANTHONE], the 50% inhibitory concentration (IC50) (in assay [1]; against Transcription factor p65) was > 20 µM in each case.
`COc1c(O)cc2oc3cc(O)c(CC=C(C)C)c(O)c3c(=O)c2c1CCC(C)(C)O` [GARCINONE D]: the values for the half-maximal inhibitory concentration (IC50) (in assay [1]; at Transcription factor p65) were > 20 µM and 3.2 µM, respectively. Further, the EC50 with HT-29 [2] was determined as 2300 nM.
In the case of `CC(C)=CCc1c(O)c(CC=C(C)C)c2oc3c(O)ccc(O)c3c(=O)c2c1O` [GARTANIN], the IC50 in assay [1] was > 20 µM; at Transcription factor p65, 19 µM. Besides, the EC50 in the assay with HT-29 [2] is > 10000 nM.
`COc1c(O)cc2oc3cc4c(c(O)c3c(=O)c2c1CC=C(C)C)C=CC(C)(C)O4` [MANGOSTANIN]: the IC50 (in assay [1]; against Transcription factor p65) was > 20 µM each time. For the same compound, the EC50 in the assay on HT-29 [2] came to 9100 nM.
`COc1c(O)cc2oc3cc(O)c(CC=C(C)C)c(O)c3c(=O)c2c1CC=C(C)C` [MANGOSTIN]: the half-maximal inhibitory concentration (IC50) was > 20 µM in assay [1] and 15.9 µM on Transcription factor p65. Moreover, the “growth inhibition (GI)” value in the assay on MCF7, in the assay on HT-29 [3] and in the assay with LNCaP was “inactive” each time. The EC50 in the assay with HT-29 [2] was found to be 1700 nM.

Usually IC50 stands for the point on the concentration scale where inhibition reaches its midpoint. A higher IC50 goes with weaker potency in that assay.

The values above are taken from ChEMBL document CHEMBL1154371, “Cytotoxic xanthone constituents of the stem bark of Garcinia mangostana (mangosteen)” (J Nat Prod, 2009).
